Data from ChEMBL document CHEMBL4689842, “EUbOPEN Chemogenomics Library wave 1” (2021).
Values joined by “and” are separate entries in the source; they are usually repeats but may differ in a detail not shown here. Equal values may be shown once.

What was measured:
Format in all cases: toxicity, cell-based
[1] = test system: U2OS; experiment: Multiplex assay against U2OS; details: human, 10 µM, compound concentration 10 uM
Summary of the method: (§1)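 Imaging took place on a CQ1 microscope at 37°C and 5% CO2 once compound had been added to live cells stained at seeding with Hoechst33342, BioTracker Green Microtubule Cytoskeleton Dye, MitoTracker Red and Annexin V Alexa Fluor 680. CellPathfinder machine-learning gating classed cells as Hoechst high-intensity objects or normal cells, classed normal cells as having healthy, pyknosed or fragmented nuclei, and classed pyknosed cells as mitotic or apoptotic. Tubulin, mitochondrial-mass and membrane-permeability phenotypes are per cents of the healthy-nucleus cells.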

[2] = test system: HEK-293T; experiment: Incucyte cell viability with HEK293T; details: human, 10 µM, compound concentration 10 uM; note: filed as whole numbers so only -1 and 0 and 1 occur
[3] = test system: Fibroblast; experiment: Multiplex assay against human fibroblast; details: 10 µM, compound concentration 10 uM; summary of the method: as §1

O=C(O)c1ccc2c(c1)nc(Nc1cccc(Cl)c1)c1ccncc12 [SILMITASERTIB]
Population Apoptotic (%) ([1]; 12 h, replicate 1): 50% and 36% | Population Fragmented Nuclei (%) ([1]; 12 h, replicate 1): 5% | Population Healthy Nuclei (%) ([1]; 12 h, replicate 1): 87% and 85% | Population Hoechst High Intensity Objects (%) ([1]; 12 h, replicate 1): 4% | Population Membrane Permeable-Phenotype (%) ([1]; 12 h, replicate 1): 11% and 8% | Population Mitotic Cells (%) ([1]; 12 h, replicate 1): 50% and 63% | Population Normal (%) ([1]; 12 h, replicate 1): 95% | Population Pyknosed Nuclei (%) ([1]; 12 h, replicate 1): 7% | Population Tubulin-Different-Phenotype (%) ([1]; 12 h, replicate 1): 19% and 32% | Total Cell Count ([1]; 12 h, replicate 1): 163 and 151 | Population Apoptotic (%) ([1]; 12 h, replicate 2): 33% | Population Fragmented Nuclei (%) ([1]; 12 h, replicate 2): 6% and 8% | Population Healthy Nuclei (%) ([1]; 12 h, replicate 2): 90% | Population Hoechst High Intensity Objects (%) ([1]; 12 h, replicate 2): 6% and 13% | Population Membrane Permeable-Phenotype (%) ([1]; 12 h, replicate 2): 10% and 4% | Population Mitochondria Different-Phenotype (%) ([1]; 12 h, replicate 2): 27% and 26% | Population Mitotic Cells (%) ([1]; 12 h, replicate 2): 66% | Population Normal (%) ([1]; 12 h, replicate 2): 93% and 86% | Population Pyknosed Nuclei (%) ([1]; 12 h, replicate 2): 2% and 4% | Population Tubulin-Different-Phenotype (%) ([1]; 12 h, replicate 2): 31% and 18% | Total Cell Count ([1]; 12 h, replicate 2): 140 and 110 | Population Apoptotic (%) ([1]; 24 h, replicate 1): 23% and 50% | Population Fragmented Nuclei (%) ([1]; 24 h, replicate 1): 9% and 4% | Population Healthy Nuclei (%) ([1]; 24 h, replicate 1): 82% and 91% | Population Hoechst High Intensity Objects (%) ([1]; 24 h, replicate 1): 1% and 3% | Population Membrane Permeable-Phenotype (%) ([1]; 24 h, replicate 1): 14% and 6% | Population Mitochondria Different-Phenotype (%) ([1]; 24 h, replicate 1): 20% and 35% | Population Mitotic Cells (%) ([1]; 24 h, replicate 1): 76% and 50% | Population Normal (%) ([1]; 24 h, replicate 1): 98% and 96% | Population Pyknosed Nuclei (%) ([1]; 24 h, replicate 1): 8% and 4% | Population Tubulin-Different-Phenotype (%) ([1]; 24 h, replicate 1): 33% and 35% | Total Cell Count ([1]; 24 h, replicate 1): 208 and 206 | Population Apoptotic (%) ([1]; 24 h, replicate 2): 25% and 11% | Population Fragmented Nuclei (%) ([1]; 24 h, replicate 2): 8% | Population Healthy Nuclei (%) ([1]; 24 h, replicate 2): 83% and 76% | Population Hoechst High Intensity Objects (%) ([1]; 24 h, replicate 2): 4% | Population Membrane Permeable-Phenotype (%) ([1]; 24 h, replicate 2): 10% and 5% | Population Mitochondria Different-Phenotype (%) ([1]; 24 h, replicate 2): 41% | Population Mitotic Cells (%) ([1]; 24 h, replicate 2): 75% and 88% | Population Normal (%) ([1]; 24 h, replicate 2): 95% | Population Pyknosed Nuclei (%) ([1]; 24 h, replicate 2): 7% and 14% | Population Tubulin-Different-Phenotype (%) ([1]; 24 h, replicate 2): 31% and 30% | Total Cell Count ([1]; 24 h, replicate 2): 168 and 127 | Growth Rate ([2]; 0 h, replicate number 1, timepoint 0 hours): 0 | Growth Rate ([2]; 6 h, replicate number 1, timepoint 6 hours): 0 | Growth Rate ([2]; 12 h, replicate number 1, timepoint 12 hours): 0 | Growth Rate ([2]; 18 h, replicate number 1, timepoint 18 hours): 0 | Growth Rate ([2]; 24 h, replicate number 1, timepoint 24 hours): 0 | Population Apoptotic (%) ([3]; 12 h, replicate 1): 75% and 73% | Population Fragmented Nuclei (%) ([3]; 12 h, replicate 1): 29% and 31% | Population Healthy Nuclei (%) ([3]; 12 h, replicate 1): 56% and 60% | Population Hoechst High Intensity Objects (%) ([3]; 12 h, replicate 1): 20% and 12% | Population Membrane Permeable-Phenotype (%) ([3]; 12 h, replicate 1): 10% and 4% | Population Mitochondria Different-Phenotype (%) ([3]; 12 h, replicate 1): 2% and 3% | Population Mitotic Cells (%) ([3]; 12 h, replicate 1): 25% and 26% | Population Normal (%) ([3]; 12 h, replicate 1): 79% and 87% | Population Pyknosed Nuclei (%) ([3]; 12 h, replicate 1): 14% and 7% | Population Tubulin-Different-Phenotype (%) ([3]; 12 h, replicate 1): 6% and 4% | Total Cell Count ([3]; 12 h, replicate 1): 314 and 234 | Population Apoptotic (%) ([3]; 12 h, replicate 2): 33% and 60% | Population Fragmented Nuclei (%) ([3]; 12 h, replicate 2): 60% and 64% | Population Healthy Nuclei (%) ([3]; 12 h, replicate 2): 33% and 25% | Population Hoechst High Intensity Objects (%) ([3]; 12 h, replicate 2): 30% and 32% | Population Membrane Permeable-Phenotype (%) ([3]; 12 h, replicate 2): 17% and 15% | Population Mitochondria Different-Phenotype (%) ([3]; 12 h, replicate 2): 11% and 7% | Population Mitotic Cells (%) ([3]; 12 h, replicate 2): 66% and 40% | Population Normal (%) ([3]; 12 h, replicate 2): 69% and 67% | Population Pyknosed Nuclei (%) ([3]; 12 h, replicate 2): 5% and 9% | Population Tubulin-Different-Phenotype (%) ([3]; 12 h, replicate 2): 29% and 23% | Total Cell Count ([3]; 12 h, replicate 2): 73 and 76 | Population Apoptotic (%) ([3]; 24 h, replicate 1): 53% | Population Fragmented Nuclei (%) ([3]; 24 h, replicate 1): 32% and 26%
